# In the library only some 3.6% were active in any assay of this set; here they are far more common.
# MITF TRPM1 HTS: activators of MITF-driven TRPM1 promoter reporter, primary screen, cell-based, SK-MEL-5, luciferase, single point; 300,000 compounds, 0.75% hits; SK-MEL-5 TRPM1-promoter luciferase, 24 h; % of positive control, neutral wells = 0; activation, % at 12.5 µM;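 active = mean activation of at least 80% with every replicate also reaching 80%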;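 note: 0% = neutral control wells and 100% = parthenolide positive control wells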
# SR-BI DiI-HDL act: activators of SR-BI mediated DiI-HDL uptake, primary screen, ldlA[mSR-BI] CHO cells, DiI fluorescence | 3 h; 100 = double the neutral-control signal | activation, % at 12.5 µM | 320,000 compounds, 0.096% hits | AID 504775, 2011;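 active = mean replicate activation of at least 60% and every replicate at or above 60%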;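 note: 0% = median plate neutral-control signal and 100% = twice that signal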
#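 Test system: SR-BI-overexpressing, LDLR-lacking CHO cells. Measured by: DiI fluorescence, bottom read. Medium: Ham's F12 with 0.5% BSA, HEPES 25 mM, pH 7.4. Timing: 3 h uptake period with compound, 37 °C.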
# HSF1 activator: HSF-1 activators, primary screen, NIH3T3-HGL cells, MG132 stress, luminescence, single point | NIH3T3-HGL HSF-1 luciferase reporter, 8 h; 100% = twice DMSO control signal | activation, % at 9 µM | 300,000 compounds, 1.7% hits;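 active = mean replicate activation of at least 50% with a set share of replicates each reaching 50%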;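 note: 0% = median of the neutral control wells and 100% = twice that signal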
# SR-BI DiI inh: inhibitors of SR-BI mediated HDL lipid uptake, primary screen, ldlA[mSR-BI] cells, fluorescence, single point | Scavenger receptor class B member 1 (Mus musculus), Q61009 | 320,000 compounds, 0.96% hits | ldlA[mSR-BI] CHO cells, DiI-HDL uptake fluorescence, 3 h | inhibition, % at 12.5 µM;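 active = mean replicate inhibition of at least 70% and a set share of replicates each scoring 70 or more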;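 note: 0% = median of neutral control wells and 100% = median of positive control wells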
# Wnt act: Wnt/beta-catenin pathway activators, primary screen, cell-based, plate reader, single point; activation, % at 9.35 µM; Wnt/beta-catenin reporter cell assay, activator; AID 743398, 2014; 300,000 compounds, 1.2% hits; in the data active = activation above about 30%, passing the limit was not always enough;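 note: 0% = neutral control wells and 100% = positive control wells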
# * hit, by the source's call; x = no result given.
SMILES,MITF TRPM1 HTS,SR-BI DiI-HDL act,HSF1 activator,SR-BI DiI inh,Wnt act
CC(C)c1ccc(OCC(=O)N2CCCCCC2)c(Br)c1,64,9,101*,-9,43*
COc1cc(NC2CCCCC2O)c2nc(-c3ccc(Cl)cc3)ccc2c1 (configuration not stated),11,-80,32,80*,4
O=C(Nc1nccs1)OCc1ccccc1,x,x,19,x,34*
O=C(NCc1cccnc1)/C(=C\c1ccc(-c2ccc(Br)cc2)o1)S(=O)(=O)c1ccccc1,-100,32,39,-32,-12
COC(=O)C1NN=C(C(=O)c2ccc(Cl)cc2)C1c1ccc(OC)cc1 (configuration not stated),6,-3,54*,3,-2
Cc1cccc(NC(=O)c2cc(S(=O)(=O)N3CCCCC3)c[nH]2)c1,x,x,x,x,0
COc1ccc(-c2ccccc2C2Cc3nnccc3CN2)cc1 (configuration not stated),x,x,x,x,-2
CCOC(=O)c1ccc(NC(=O)OC[C@@H]2CSCCS(=O)(=O)N2)cc1,x,x,x,x,-5
CN1OC[C@@H]2CN(CC3CCCCC3)[C@H](c3ccc(-c4ccc(C#N)cc4)cc3)C[C@@H]21,x,x,x,x,-4
CC1(C)CC(=O)C2=C(C1)Nc1ccccc1NC2c1ccc(F)cc1 (configuration not stated),-2,30,-1,-30,1
Nc1[nH]c(C(=O)c2ccc(Br)cc2)c(-c2ccc(Cl)cc2)c1C(=O)NCCc1c[nH]c2ccccc12,x,x,x,x,-1
CC1=C(C(=O)N(C)C)CC(CC(=O)NC(c2ccccc2)c2ccccc2)C(=O)N1CCC1=CCCCC1 (configuration not stated),x,x,x,x,-4
CCOC(=O)C1CCN(C(=O)c2cc3c(ccc4ccccc43)o2)CC1,96*,12,77*,-12,42*
CC(=O)Nc1ccc(NC(=O)C(C)OC(=O)/C=C/c2ccc3c(c2)OCO3)cc1 (configuration not stated),11,-7,16,7,-1
O=C(O)c1ccccc1-c1ccccc1C(=O)Nc1ccc2c(c1)CCC2,-4,11,0,-11,1
CC(C)Cc1cc(C(=O)Nc2cccc(O)c2)no1,8,x,21,x,18
Cc1ccc(F)c(S(=O)(=O)NC(=O)C2(C)CCN2C(=O)Cc2ccc(-c3ccccc3)cc2)c1 (configuration not stated),x,x,x,x,-5
CCn1c(C)nc2cc(C(=O)NN=Cc3ccccc3OC(F)F)ccc21,90*,-34,x,34,-3
COc1ccc(CCNC(=O)CC(=O)N/N=C\c2ccc(OCC(N)=O)cc2)cc1OC,x,x,x,x,-1
c1ccc(Cn2nnnc2C(c2cccs2)N2CCc3ccccc3C2)cc1 (configuration not stated),-1,20,177*,-20,x
O=C(/C=C/c1ccncc1)c1ccc2c(c1)OCCO2,2,22,4,-22,-1
O=C(C(=O)N1CCC(c2ccccc2)CC1)c1cccc([N+](=O)[O-])c1,x,x,x,x,1
COc1cc(C(=O)Oc2ccccc2/C=N/NC(=O)c2ccc(Cl)cc2Cl)cc(OC)c1OC,21,-82,35,82*,x
COc1ccc(OC)c2sc(N(CCCN(C)C)C(=O)CCS(=O)(=O)c3ccccc3)nc12,-20,44,5,-44,-10
COC(=O)N/N=C/c1ccccc1OCc1ccccc1,16,-52,-1,52,-1
SMILES,MITF TRPM1 HTS,SR-BI DiI-HDL act,HSF1 activator,SR-BI DiI inh,Wnt act
O=C(c1cccs1)c1coc2ccc(O)cc12,94*,-15,13,15,51*
S=c1sscc1-c1ccccc1,-7,-3,x,3,-3
CCOc1cc(/C=C2/SC(=S)N(CC3CCCO3)C2=O)ccc1O (configuration not stated),20,-33,73*,33,-1
CC[n+]1c(/C=C2\Sc3ccccc3N2C)ccc2cccc(C)c21,-103,-76,-11,76*,-2
ON=C1c2ccccc2-c2ccccc21,3,x,57*,x,1
COc1cc(C2NC(=O)NC(C)=C2C(=O)OC2CCCCC2)cc(Cl)c1O (configuration not stated),4,-24,62*,24,1

# Screening data deposited in PubChem by Broad Institute.
